TDP2 inh = human TDP2 enzyme inhibitors, primary screen, biochemical, epi absorbance, recombinant enzyme. Tyrosyl-DNA phosphodiesterase 2 (Homo sapiens), O95551. inhibition, % at 12.8 µM. 370,000 compounds, 0.34% hits. AID 720702, 2013. T5PNP hydrolysis, p-nitrophenol absorbance 415 nm;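 active = inhibition above the mean of all tested compounds plus 3 SD, set per campaign, cut at about 25% in these data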;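 also: 0% = DMSO with enzyme and 100% = buffer with substrate but no TDP2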
Target sequence (O95551 whole entry, looked up): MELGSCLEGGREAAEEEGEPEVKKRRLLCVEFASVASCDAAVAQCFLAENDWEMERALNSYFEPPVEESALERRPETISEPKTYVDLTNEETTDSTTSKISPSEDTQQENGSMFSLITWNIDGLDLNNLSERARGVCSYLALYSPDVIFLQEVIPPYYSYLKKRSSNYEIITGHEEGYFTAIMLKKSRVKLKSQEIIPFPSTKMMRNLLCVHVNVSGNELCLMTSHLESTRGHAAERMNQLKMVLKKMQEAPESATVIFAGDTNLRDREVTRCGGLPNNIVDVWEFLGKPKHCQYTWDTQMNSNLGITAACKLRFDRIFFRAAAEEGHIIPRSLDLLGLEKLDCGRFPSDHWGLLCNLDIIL
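Evaluation: % inhibition relative to enzyme-containing and enzyme-free wells. Material: recombinant human TDP2. Benchmarks: enzyme-free and DMSO wells. Timing: enzyme reaction with compound for 2 h at 37 °C. Compound dosing: 12.8 µM only. Measured by: p-Nitrophenol epi absorbance. Reagent: T5PNP substrate at 5 mM, a TopII-DNA adduct mimic. Replication: single well per compound.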
Casp6 inh = human caspase-6 inhibitors, primary screen, biochemical, VEID-R110 fluorescence, single point, set 2; P55212; purified caspase-6, Z-VEID-R110 cleavage fluorescence; inhibition, % at 12.5 µM; 350,000 compounds, 0.53% hits; AID 686996, 2013;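 active = mean inhibition across replicates at least about 35%, with every replicate also reaching that limit, limit read from the data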;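 also: 0% = median of neutral control wells and 100% = no fluorescence left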
ARFGAP1 inhibitor = inhibitors of rat ARFGAP1 GAP activity, primary screen, biochemical, fluorescence polarization, GDP tracer. ADP-ribosylation factor GTPase-activating protein 1 (Rattus norvegicus), Q62848. Arfgap1-stimulated ARF1 GTP hydrolysis, GDP FP detection. inhibition, % at 16.5 µM. 360,000 compounds, 0.26% hits. AID 651572, 2012;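 active = inhibition above a per-plate limit, mean inhibition of low control wells plus 3 SD, cut at about 25% in these data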;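 also: 0% = DMSO wells with enzyme and 100% = wells lacking Arfgap1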
Target sequence (Q62848 1-136 limits assumed): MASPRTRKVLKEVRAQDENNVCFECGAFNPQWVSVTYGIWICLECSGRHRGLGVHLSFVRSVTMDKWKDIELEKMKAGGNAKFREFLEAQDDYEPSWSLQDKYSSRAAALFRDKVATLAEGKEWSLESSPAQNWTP
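material = rat Arfgap1 catalytic domain, aa 1-136 | also added = human ARF1(Δ1-17)-GTP substrate | compound dosing = one concentration, 16.5 µM, DMSO 1.26% | times = GTP hydrolysis reaction 2 h at 25 °C | measured by = FP, GDP Alexa 633 tracer displaced from anti-GDP antibody, 620/688 nm | evaluation = percent inhibition of Arfgap1-stimulated GTP hydrolysis | replication = single well per compound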
ASAP1 GAP inh = inhibitors of human ASAP1 ArfGAP activity, primary screen, biochemical, fluorescence polarization; Arf-GAP with SH3 domain, ANK repeat and PH domain-containing protein 1 (Homo sapiens), …; ASAP1-stimulated ARF1 GTP hydrolysis, GDP FP detection; inhibition, % at 16.5 µM; 360,000 compounds, 0.19% hits; in the data active = inhibition above about 25%;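 also: 0% = vehicle with enzyme and substrate and 100% = no enzyme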
LEDGF integ inh = blockers of LEDGF/p75-dependent integrase strand transfer – biochemical, TR-FRET, high throughput, primary screen. TR-FRET IN-LEDGF/p75 DNA integration, Eu/Cy5. HIV-1 integrase (with human LEDGF/p75). inhibition, % at 3.7 µM. 370,000 compounds, 0.64% hits. AID 743269, 2014;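 active = inhibition above the screen-wide mean plus 3 SD, cut at about 13% in these data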;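 also: signal is the Cy5 over europium emission ratio at 671 and 618 nm; 0% = plate median of compound wells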
ARFGAP1 inh conf = ARFGAP1 inhibitor hit confirmation, biochemical, fluorescence polarization, triplicate | ARFGAP1-stimulated ARF1 GTP hydrolysis, GDP tracer FP | AID 651608, 2012 | shares compounds with ARFGAP1 inhibitor | 890 compounds, 30% hits | inhibition, % at 16.5 µM;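 active = average inhibition over triplicates above the hit cutoff set in the earlier primary screen, cut at about 25% in these data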;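 also: 0% = Arfgap1 plus ARF1-GTP with DMSO and 100% = wells lacking Arfgap1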
Numbers without * were called inactive; . = not tested or not shown. The list is not random: actives were taken first. Their share in the collection is about 1.3%.

SMILES | TDP2 inh | Casp6 inh | ARFGAP1 inhibitor | ASAP1 GAP inh | LEDGF integ inh | ARFGAP1 inh conf
CC(C(=O)Nc1nc(-c2ccc(F)c(F)c2)cs1)N1C(=O)C2CC=CCC2C1=O (stereo unspecified) | -9 | 8 | 27* | 6 | -5 | 2
CCC(C)N1CC(C(=O)O)CC1=O (stereo unspecified) | 3 | . | 11 | 8 | 4 | .
C[C@@H]1CN([C@H](C)CO)C(=O)c2cc(C#CCN(C)C)cnc2O[C@H]1CN(C)Cc1ccc(F)cc1 | . | 2 | . | . | . | .
Cc1ccc(/C=N/N2CCN(Cc3ccccc3)CC2)o1 | 5 | . | 5 | -10 | -2 | .
COc1ccc(NC(=O)C2CCCN(S(=O)(=O)c3ccc4c(c3)CC(C)N4C(C)=O)C2)cc1 (stereo unspecified) | -6 | 0 | 26* | -2 | -7 | 1
COc1ccc(NC(=O)NN2CCN(C)CC2)cc1 | 0 | -2 | 10 | 3 | -3 | .
COc1ccc(NC(=O)c2cccc3c(-c4cnn(C)c4)coc23)cc1 | -5 | -1 | 30* | 19 | -2 | 30*
COc1ccc(S(=O)(=O)N(C)C[C@H]2Oc3ccc(NC(=O)C4CCCCC4)cc3CC(=O)N([C@@H](C)CO)C[C@H]2C)cc1 | . | -1 | . | . | . | .
COc1ccccc1-c1oc2ccccc2c1-c1ccc2cc[nH]c2c1 | 4 | -1 | 26* | 10 | -1 | 12
CO[C@@H]1CN(C)C(=O)c2cc(NC(=O)Cc3ccccc3)ccc2OC[C@H](C)N(CC2CC2)C[C@@H]1C | . | 0 | . | . | . | .
O=c1c(C(c2ccc(Cl)cc2)c2c(O)nc3n(c2=O)CCS3)c(O)nc2n1CCS2 | 5 | 2 | -15 | 4 | 10 | .
Oc1ccc(/C=C/c2ccc3cccc(O)c3n2)cc1Br | -5 | -1 | 28* | 14 | -4 | 7
CC(=O)Nc1ncc2c(n1)CC(c1ccco1)CC2=O (stereo unspecified) | -3 | 3 | 7 | -13 | -3 | .
COC(=O)c1sccc1NC(=O)Nc1cccc([N+](=O)[O-])c1 | 8 | -1 | -2 | 9 | 1 | .
CCN1C(=O)N(C)C(N(O)C(=O)NC)C1(C)C (stereo unspecified) | -3 | . | 26* | -7 | 1 | -6
CC(C)N1CCN(Cc2ccc(-c3ccccc3Cl)o2)CC1CCO (stereo unspecified) | 4 | -7 | 29* | -11 | -3 | 8
COc1ccc(CNC(=O)COC(=O)c2ccc(OCc3c(C)noc3C)cc2)cc1OC | -1 | 0 | 1 | -9 | -2 | .
Clc1cccc(CN2CCN(Cc3ccco3)CC2)c1 | 1 | -2 | 25* | 2 | -1 | -5
CCn1c(NC(=O)c2ccccc2)nc2ccccc21 | 3 | 0 | 18 | -17 | 7 | .
OC(c1ccccc1)(c1ccccc1)C1CCN(CCCOc2ccc(-c3cncnc3)cc2)CC1 | 6 | -5 | -2 | -4 | -4 | .
C/C(=N\N=C(/N)SC1CC(=O)N(c2ccc(Br)cc2)C1=O)c1cccs1 (stereo unspecified) | -20 | 0 | 27* | 14 | 1 | 21
CN(CC(=O)NCC1CCCO1)S(=O)(=O)c1ccc2ccccc2c1 (stereo unspecified) | -1 | -1 | 32* | 3 | -4 | 1
CCOC(=O)C(C)On1c(-c2ccccc2)nc2ccc([N+](=O)[O-])cc21 (stereo unspecified) | 5 | . | -10 | -2 | -2 | .
Cc1cccc(NC(=O)CCN2CCC(C)CC2)c1 | -8 | 3 | 27* | 5 | 0 | -5
COc1cccc2cc(C(=O)NCCc3c[nH]c4ccccc34)c(=O)oc12 | -3 | 2 | 11 | 6 | 1 | .

Screening data from PubChem BioAssay.
